Test results published in ChEMBL document CHEMBL1649392, “Synthesis of substituted 3-amino-N-phenyl-1H-indazole-1-carboxamides endowed with antiproliferative activity” (Eur J Med Chem, 2011).

Tests used:
Format in all cases: functional
OVCAR-8 = test: Antiproliferative activity against human OVCAR8 cells after 48 hrs by sulforhodamine B assay; settings: OVCAR-8, 48 h
Outline: (§1)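 NCI 60-cell-line panel covering nine cancer types (leukemia, non-small cell lung, colon, CNS, melanoma, ovarian, renal, prostate, breast). Compounds were first tested at a single dose, then in a five-dose screen (series starting 0.01, 0.1 …) if they met NCI threshold criteria. Reported per line: GI50 (molar concentration inhibiting 50% net growth), TGI (total growth inhibition) and LC50 (50% net cell death).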

BT-549 = test: Antiproliferative activity against human BT549 cells after 48 hrs by sulforhodamine B assay; settings: BT-549, 48 h; outline: as §1
OVCAR-4 = test: Antiproliferative activity against human OVCAR4 cells after 48 hrs by sulforhodamine B assay; settings: OVCAR-4, 48 h; outline: as §1
TK-10 = test: Antiproliferative activity against human TK10 cells after 48 hrs by sulforhodamine B assay; settings: TK-10, 48 h
Outline: (§2)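 NCI 60-cell-line panel screen: single dose 10 µM first, then 5-dose testing (0.01, 0.1, … molar series). For each line, GI50 is the molar concentration giving 50% inhibition of net cell growth, TGI gives total inhibition of net growth, and LC50 gives 50% net cell death. Method follows the NCI DTP protocol.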

HL-60(TB) = test: Antiproliferative activity against human HL-60(TB) cells after 48 hrs by sulforhodamine B assay; settings: HL-60, 48 h
Outline: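 Tested by the National Cancer Institute in its full tumour cell panel covering nine cancer types, including leukemia. Compounds were first screened at a single dose. Those passing the preset inhibition threshold then went to a 5-dose screen. GI50 is the molar concentration giving 50% inhibition of net cell growth; TGI and LC50 were also derived.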

HCT-116 = test: Antiproliferative activity against human HCT116 cells after 48 hrs by sulforhodamine B assay; settings: HCT-116, 48 h; outline: as §1
UO-31 = test: Antiproliferative activity against human UO31 cells after 48 hrs by sulforhodamine B assay; settings: UO-31, 48 h; outline: as §2
NCI-H23 = test: Antiproliferative activity against human NCI-H23 cells after 48 hrs by sulforhodamine B assay; settings: NCI-H23, 48 h; outline: as §1
CCRF-CEM = test: Antiproliferative activity against human CCRF-CEM cells after 48 hrs by sulforhodamine B assay; outline: as §1
MCF7 = test: Antiproliferative activity against human MCF7 cells after 48 hrs by sulforhodamine B assay; settings: MCF7, 48 h; outline: as §1
LOX IMVI = test: Antiproliferative activity against human LOXIMVI cells after 48 hrs by sulforhodamine B assay; outline: as §1
786-0 = test: Antiproliferative activity against human 786-0 cells after 48 hrs by sulforhodamine B assay; settings: 786-0, 48 h; outline: as §1
EKVX = test: Antiproliferative activity against human EKVX cells after 48 hrs by sulforhodamine B assay; outline: as §1
OVCAR-3 = test: Antiproliferative activity against human OVCAR3 cells after 48 hrs by sulforhodamine B assay; settings: OVCAR-3, 48 h; outline: as §1
SK-MEL-5 = test: Antiproliferative activity against human SK-MEL-5 cells after 48 hrs by sulforhodamine B assay; settings: SK-MEL-5, 48 h; outline: as §1
NCI-H226 = test: Antiproliferative activity against human NCI-H226 cells after 48 hrs by sulforhodamine B assay; settings: NCI-H226, 48 h; outline: as §1
SF-539 = test: Antiproliferative activity against human SF539 cells after 48 hrs by sulforhodamine B assay; settings: SF-539, 48 h; outline: as §1
MDA-MB-435 = test: Antiproliferative activity against human MDA-MB-435 cells after 48 hrs by sulforhodamine B assay; settings: MDA-MB-435, 48 h; outline: as §1
U-251 = test: Antiproliferative activity against human U251 cells after 48 hrs by sulforhodamine B assay; settings: U-251, 48 h; outline: as §2
SW-620 = test: Antiproliferative activity against human SW620 cells after 48 hrs by sulforhodamine B assay; settings: SW-620, 48 h; outline: as §2
K562 = test: Antiproliferative activity against human K562 cells after 48 hrs by sulforhodamine B assay; settings: K562, 48 h; outline: as §1
A549 = test: Antiproliferative activity against human A549 cells after 48 hrs by sulforhodamine B assay; settings: A549, 48 h; outline: as §1
NCI/ADR-RES = test: Antiproliferative activity against human NCI/ADR-RES cells after 48 hrs by sulforhodamine B assay; outline: as §1
HT-29 = test: Antiproliferative activity against human HT-29 cells after 48 hrs by sulforhodamine B assay; settings: HT-29, 48 h; outline: as §1
MOLT-4 = test: Antiproliferative activity against human MOLT4 cells after 48 hrs by sulforhodamine B assay; settings: MOLT-4, 48 h; outline: as §1
M14 = test: Antiproliferative activity against human M14 cells after 48 hrs by sulforhodamine B assay; settings: M14, 48 h; outline: as §1
MDA-MB-231 = test: Antiproliferative activity against human MDA-MB-231 cells after 48 hrs by sulforhodamine B assay; settings: MDA-MB-231, 48 h; outline: as §1
[1] = read-out: LC50 (the source's name)

Q: `Nc1ccc2c(c1)c(N)nn2C(=O)Nc1ccc(Cc2ccccc2)cc1` was tested. Which GI50 (OVCAR-8) did it give?
A: Its GI50 is 20.2 µM.

Q: And the TGI (OVCAR-8)?
A: The TGI was greater than 100 µM.

Q: And the CC50 (OVCAR-8; [1])?
A: Its CC50 is greater than 100 µM.

Q: And the GI50 (BT-549)?
A: Its GI50 is 14.6 µM.

Q: What about the TGI (BT-549) of the same compound?
A: The TGI was 33.5 µM.

Q: And the CC50 (BT-549; [1])?
A: Its CC50 is 76.7 µM.

Q: And the GI50 (OVCAR-4)?
A: The GI50 was 8.29 µM.

Q: What about the TGI (OVCAR-4) of the same compound?
A: Its TGI is 24.1 µM.

Q: And the CC50 (OVCAR-4; [1])?
A: Its CC50 is 63.2 µM.

Q: And the GI50 (TK-10)?
A: Its GI50 is 19.4 µM.

Q: What about the TGI (TK-10) of the same compound?
A: Its TGI is 46 µM.

Q: What about the CC50 (TK-10; [1]) of the same compound?
A: Its CC50 is greater than 100 µM.

Q: And the GI50 (HL-60(TB))?
A: Its GI50 is 3.46 µM.

Q: And the TGI (HL-60(TB))?
A: The TGI was 17.2 µM.

Q: What about the CC50 (HL-60(TB); [1]) of the same compound?
A: The CC50 was 72.2 µM.

Q: What about the GI50 (HCT-116) of the same compound?
A: Its GI50 is 6.79 µM.

Q: What about the LC50 (concentration causing 50% net cell death) (HCT-116) of the same compound?
A: The LC50 (concentration causing 50% net cell death) was 50 µM.

Q: What about the TGI (HCT-116) of the same compound?
A: The TGI was 20.8 µM.

Q: What about the GI50 (UO-31) of the same compound?
A: The GI50 was 4.72 µM.

Q: And the TGI (UO-31)?
A: Its TGI is 32.6 µM.

Q: And the CC50 (UO-31; [1])?
A: The CC50 was greater than 100 µM.

Q: What about the GI50 (NCI-H23) of the same compound?
A: Its GI50 is 16.9 µM.

Q: And the TGI (NCI-H23)?
A: The TGI was 39.5 µM.

Q: What about the CC50 (NCI-H23; [1]) of the same compound?
A: The CC50 was 92.4 µM.

Q: And the GI50 (CCRF-CEM)?
A: The GI50 was 2.07 µM.

Q: And the LC50 (concentration causing 50% net cell death) (CCRF-CEM)?
A: The LC50 (concentration causing 50% net cell death) was greater than 100 µM.

Q: And the TGI (CCRF-CEM)?
A: The TGI was 18.8 µM.

Q: What about the GI50 (MCF7) of the same compound?
A: The GI50 was 6.92 µM.

Q: What about the TGI (MCF7) of the same compound?
A: The TGI was 26.5 µM.

Q: What about the CC50 (MCF7; [1]) of the same compound?
A: Its CC50 is 85.4 µM.

Q: What about the GI50 (LOX IMVI) of the same compound?
A: Its GI50 is 3.38 µM.

Q: And the LC50 (concentration causing 50% net cell death) (LOX IMVI)?
A: The LC50 (concentration causing 50% net cell death) was 46.7 µM.

Q: And the TGI (LOX IMVI)?
A: The TGI was 16 µM.

Q: What about the GI50 (786-0) of the same compound?
A: The GI50 was 12.4 µM.

Q: What about the TGI (786-0) of the same compound?
A: The TGI was 25.9 µM.

Q: And the CC50 (786-0; [1])?
A: The CC50 was 54.3 µM.

Q: And the GI50 (EKVX)?
A: The GI50 was 14 µM.

Q: And the TGI (EKVX)?
A: Its TGI is 36.7 µM.

Q: What about the CC50 (EKVX; [1]) of the same compound?
A: Its CC50 is 96.1 µM.

Q: And the GI50 (OVCAR-3)?
A: Its GI50 is 12.1 µM.

Q: What about the TGI (OVCAR-3) of the same compound?
A: Its TGI is 28.3 µM.

Q: And the CC50 (OVCAR-3; [1])?
A: Its CC50 is 66.7 µM.

Q: What about the GI50 (SK-MEL-5) of the same compound?
A: The GI50 was 6.52 µM.

Q: What about the TGI (SK-MEL-5) of the same compound?
A: Its TGI is 19.8 µM.

Q: What about the CC50 (SK-MEL-5; [1]) of the same compound?
A: Its CC50 is 46.4 µM.

Q: And the GI50 (NCI-H226)?
A: Its GI50 is 16.1 µM.

Q: And the TGI (NCI-H226)?
A: Its TGI is 38.3 µM.

Q: What about the CC50 (NCI-H226; [1]) of the same compound?
A: The CC50 was 91.4 µM.

Q: What about the GI50 (SF-539) of the same compound?
A: The GI50 was 8.7 µM.

Q: And the TGI (SF-539)?
A: Its TGI is 22.1 µM.

Q: What about the CC50 (SF-539; [1]) of the same compound?
A: The CC50 was 51.8 µM.

Q: And the GI50 (MDA-MB-435)?
A: The GI50 was 7.36 µM.

Q: What about the TGI (MDA-MB-435) of the same compound?
A: Its TGI is 23.8 µM.

Q: And the CC50 (MDA-MB-435; [1])?
A: Its CC50 is 65.5 µM.

Q: What about the GI50 (U-251) of the same compound?
A: The GI50 was 6.53 µM.

Q: What about the LC50 (concentration giving 50% net cell death) (U-251) of the same compound?
A: Its LC50 (concentration giving 50% net cell death) is 52 µM.

Q: And the TGI (U-251)?
A: The TGI was 20.9 µM.

Q: And the GI50 (SW-620)?
A: Its GI50 is 4.48 µM.

Q: What about the TGI (SW-620) of the same compound?
A: The TGI was 18.7 µM.

Q: What about the CC50 (SW-620; [1]) of the same compound?
A: The CC50 was 58.5 µM.

Q: And the GI50 (K562)?
A: Its GI50 is 2.24 µM.

Q: What about the LC50 (concentration causing 50% net cell death) (K562) of the same compound?
A: Its LC50 (concentration causing 50% net cell death) is greater than 100 µM.

Q: What about the TGI (K562) of the same compound?
A: The TGI was 11.4 µM.

Q: And the GI50 (A549)?
A: The GI50 was 6.58 µM.

Q: What about the TGI (A549) of the same compound?
A: The TGI was 57.1 µM.

Q: And the CC50 (A549; [1])?
A: Its CC50 is greater than 100 µM.

Q: And the GI50 (NCI/ADR-RES)?
A: Its GI50 is 17.4 µM.

Q: What about the TGI (NCI/ADR-RES) of the same compound?
A: The TGI was 75.1 µM.

Q: And the CC50 (NCI/ADR-RES; [1])?
A: The CC50 was greater than 100 µM.

Q: And the GI50 (HT-29)?
A: The GI50 was 4.51 µM.

Q: And the LC50 (concentration giving 50% net cell death) (HT-29)?
A: Its LC50 (concentration giving 50% net cell death) is 46 µM.

Q: And the TGI (HT-29)?
A: Its TGI is 17.2 µM.

Q: What about the GI50 (MOLT-4) of the same compound?
A: The GI50 was 4.48 µM.

Q: And the TGI (MOLT-4)?
A: Its TGI is 24.3 µM.

Q: And the CC50 (MOLT-4; [1])?
A: Its CC50 is greater than 100 µM.

Q: And the GI50 (M14)?
A: The GI50 was 4.59 µM.

Q: And the TGI (M14)?
A: Its TGI is 17.8 µM.

Q: What about the CC50 (M14; [1]) of the same compound?
A: The CC50 was 51.9 µM.

Q: And the GI50 (MDA-MB-231)?
A: The GI50 was 7.74 µM.

Q: And the TGI (MDA-MB-231)?
A: The TGI was 22.7 µM.

Q: And the CC50 (MDA-MB-231; [1])?
A: The CC50 was 54.3 µM.
